Measured values taken from ChEMBL document CHEMBL5058577, “EUbOPEN Chemogenomics Library 2 (Multiplex)” (2022).

Tested on: HEK-293T
Experiment: Multiplex assay against HEK293T
Type: toxicity, cell-based
Conditions: human
How it was run: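 Cells were classed with CellPathfinder machine-learning gating, first as Hoechst high-intensity objects or normal cells, then (normal cells) as healthy, pyknosed or fragmented nuclei, and finally (pyknosed cells) as mitotic or apoptotic. Staining of live cells at seeding used Hoechst33342, BioTracker Green Microtubule Cytoskeleton Dye, MitoTracker Red and Annexin V Alexa Fluor 680, with imaging on a CQ1 microscope at 37°C and 5% CO2 after compound addition. Tubulin, mitochondrial-mass and membrane-permeability phenotypes are per cents of healthy-nucleus cells.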

[1] = 12 h, 1 µM, compound concentration 1 uM, replicate 1
[2] = 12 h, 1 µM, compound concentration 1 uM, replicate 2
[3] = 12 h, 10 µM, compound concentration 10 uM, replicate 1
[4] = 12 h, 10 µM, compound concentration 10 uM, replicate 2
[5] = 24 h, 1 µM, compound concentration 1 uM, replicate 1
[6] = 24 h, 1 µM, compound concentration 1 uM, replicate 2
[7] = 24 h, 10 µM, compound concentration 10 uM, replicate 1
[8] = 24 h, 10 µM, compound concentration 10 uM, replicate 2
[9] = 48 h, 1 µM, compound concentration 1 uM, replicate 1
[10] = 48 h, 1 µM, compound concentration 1 uM, replicate 2
[11] = 48 h, 10 µM, compound concentration 10 uM, replicate 1
[12] = 48 h, 10 µM, compound concentration 10 uM, replicate 2

Compound: Cl.NCCc1ccc(O)c(O)c1 [DOPAMINE HYDROCHLORIDE]
- Population Apoptotic (%) [1]: 31%
- Population Fragmented Nuclei (%) [1]: 6%
- Population Healthy Nuclei (%) [1]: 77%
- Population Hoechst High Intensity Objects (%) [1]: 10%
- Population Membrane Permeable-Phenotype (%) [1]: 0%
- Population Mitochondria Different-Phenotype (%) [1]: 54%
- Population Mitotic Cells (%) [1]: 68%
- Population Normal (%) [1]: 89%
- Population Pyknosed Nuclei (%) [1]: 16%
- Population Tubulin-Different-Phenotype (%) [1]: 36%
- Total Cell Count [1]: 324
- Population Apoptotic (%) [2]: 54%
- Population Fragmented Nuclei (%) [2]: 7%
- Population Healthy Nuclei (%) [2]: 78%
- Population Hoechst High Intensity Objects (%) [2]: 6%
- Population Mitochondria Different-Phenotype (%) [2]: 58%
- Population Mitotic Cells (%) [2]: 46%
- Population Normal (%) [2]: 93%
- Population Pyknosed Nuclei (%) [2]: 14%
- Population Tubulin-Different-Phenotype (%) [2]: 18%
- Total Cell Count [2]: 372
- Population Apoptotic (%) [3]: 46%
- Population Fragmented Nuclei (%) [3]: 5%
- Population Healthy Nuclei (%) [3]: 77%
- Population Hoechst High Intensity Objects (%) [3]: 6%
- Population Membrane Permeable-Phenotype (%) [3]: 0%
- Population Mitochondria Different-Phenotype (%) [3]: 57%
- Population Mitotic Cells (%) [3]: 53%
- Population Normal (%) [3]: 93%
- Population Pyknosed Nuclei (%) [3]: 17%
- Population Tubulin-Different-Phenotype (%) [3]: 43%
- Total Cell Count [3]: 344
- Population Apoptotic (%) [4]: 37%
- Population Healthy Nuclei (%) [4]: 83%
- Population Hoechst High Intensity Objects (%) [4]: 5%
- Population Mitochondria Different-Phenotype (%) [4]: 51%
- Population Mitotic Cells (%) [4]: 62%
- Population Normal (%) [4]: 94%
- Population Pyknosed Nuclei (%) [4]: 11%
- Population Tubulin-Different-Phenotype (%) [4]: 23%
- Total Cell Count [4]: 413
- Population Apoptotic (%) [5]: 44%
- Population Fragmented Nuclei (%) [5]: 9%
- Population Healthy Nuclei (%) [5]: 76%
- Population Hoechst High Intensity Objects (%) [5]: 4%
- Population Membrane Permeable-Phenotype (%) [5]: 1%
- Population Mitochondria Different-Phenotype (%) [5]: 40%
- Population Mitotic Cells (%) [5]: 55%
- Population Normal (%) [5]: 95%
- Population Pyknosed Nuclei (%) [5]: 13%
- Population Tubulin-Different-Phenotype (%) [5]: 19%
- Total Cell Count [5]: 451
- Population Apoptotic (%) [6]: 20%
- Population Fragmented Nuclei (%) [6]: 8%
- Population Healthy Nuclei (%) [6]: 85%
- Population Hoechst High Intensity Objects (%) [6]: 5%
- Population Membrane Permeable-Phenotype (%) [6]: 0%
- Population Mitochondria Different-Phenotype (%) [6]: 46%
- Population Mitotic Cells (%) [6]: 79%
- Population Normal (%) [6]: 94%
- Population Pyknosed Nuclei (%) [6]: 5%
- Population Tubulin-Different-Phenotype (%) [6]: 11%
- Total Cell Count [6]: 478
- Population Apoptotic (%) [7]: 39%
- Population Fragmented Nuclei (%) [7]: 7%
- Population Healthy Nuclei (%) [7]: 79%
- Population Hoechst High Intensity Objects (%) [7]: 5%
- Population Membrane Permeable-Phenotype (%) [7]: 0%
- Population Mitochondria Different-Phenotype (%) [7]: 36%
- Population Mitotic Cells (%) [7]: 60%
- Population Normal (%) [7]: 94%
- Population Pyknosed Nuclei (%) [7]: 12%
- Population Tubulin-Different-Phenotype (%) [7]: 23%
- Total Cell Count [7]: 393
- Population Apoptotic (%) [8]: 38%
- Population Fragmented Nuclei (%) [8]: 9%
- Population Healthy Nuclei (%) [8]: 83%
- Population Mitochondria Different-Phenotype (%) [8]: 40%
- Population Mitotic Cells (%) [8]: 61%
- Population Pyknosed Nuclei (%) [8]: 7%
- Population Tubulin-Different-Phenotype (%) [8]: 15%
- Total Cell Count [8]: 533
- Population Apoptotic (%) [9]: 19%
- Population Fragmented Nuclei (%) [9]: 14%
- Population Healthy Nuclei (%) [9]: 78%
- Population Hoechst High Intensity Objects (%) [9]: 4%
- Population Membrane Permeable-Phenotype (%) [9]: 1%
- Population Mitochondria Different-Phenotype (%) [9]: 23%
- Population Mitotic Cells (%) [9]: 80%
- Population Normal (%) [9]: 95%
- Population Pyknosed Nuclei (%) [9]: 7%
- Population Tubulin-Different-Phenotype (%) [9]: 14%
- Total Cell Count [9]: 785
- Population Apoptotic (%) [10]: 23%
- Population Fragmented Nuclei (%) [10]: 10%
- Population Healthy Nuclei (%) [10]: 81%
- Population Membrane Permeable-Phenotype (%) [10]: 0%
- Population Mitochondria Different-Phenotype (%) [10]: 20%
- Population Mitotic Cells (%) [10]: 76%
- Population Tubulin-Different-Phenotype (%) [10]: 7%
- Total Cell Count [10]: 638
- Population Apoptotic (%) [11]: 30%
- Population Fragmented Nuclei (%) [11]: 14%
- Population Healthy Nuclei (%) [11]: 79%
- Population Hoechst High Intensity Objects (%) [11]: 3%
- Population Membrane Permeable-Phenotype (%) [11]: 0%
- Population Mitochondria Different-Phenotype (%) [11]: 24%
- Population Mitotic Cells (%) [11]: 70%
- Population Normal (%) [11]: 96%
- Population Pyknosed Nuclei (%) [11]: 6%
- Population Tubulin-Different-Phenotype (%) [11]: 13%
- Total Cell Count [11]: 660
- Population Apoptotic (%) [12]: 17%
- Population Fragmented Nuclei (%) [12]: 12%
- Population Healthy Nuclei (%) [12]: 83%
- Population Hoechst High Intensity Objects (%) [12]: 1%
- Population Mitochondria Different-Phenotype (%) [12]: 17%
- Population Mitotic Cells (%) [12]: 82%
- Population Normal (%) [12]: 98%
- Population Pyknosed Nuclei (%) [12]: 4%
- Population Tubulin-Different-Phenotype (%) [12]: 7%
- Total Cell Count [12]: 859
